Source: ChEMBL document CHEMBL1255473, “Homozygous triplicate mutations in three 16S rRNA genes responsible for high-level aminoglycoside resistance in Nocardia farcinica clinical isolates from a Canada-wide bovine mastitis epizootic” (2010)
Converted amounts (≈) assume the structure as drawn. The source made the active and inactive calls. The calls are words filed in the database; no cut-off is given here.

Key:
Nocardia farcinica [1] = assay: Antimicrobial activity against amikacin-resistant Nocardia farcinica IFM 10580 after 3 days by broth microdilution method; type: functional
Method in brief: (§1)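 Broth microdilution in BHI medium with a range of aminoglycosides. Cells were incubated at 37°C, OD600 was measured, and the MIC was read on day 3 of incubation.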

Nocardia farcinica [2] = assay: Antimicrobial activity against amikacin-susceptible Nocardia farcinica IFM 10152 after 3 days by broth microdilution method; type: functional
Method in brief: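 Broth microdilution in BHI medium, final inoculum 10^4 CFU/ml. Host strain carried empty pNV19 vector. Cells incubated with serial aminoglycoside concentrations at 37°C for 3 days. MIC read from OD600.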

Nocardia farcinica [3] = assay: Antimicrobial activity against amikacin-susceptible Nocardia farcinica IFM 10152 harboring 16s rRNA A1408G mutant after 3 days by broth microdilution method; type: functional; method in brief: as §1
Nocardia farcinica [4] = assay: Antimicrobial activity against amikacin-susceptible Nocardia farcinica IFM 10152 harboring 16s rRNA A1408G mutant after 5 days by broth microdilution method; type: functional
Method in brief: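 Broth microdilution in BHI medium across several aminoglycosides. Cells were held at 37°C and MIC was determined from OD600 on day 5 of incubation.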

Nocardia farcinica [5] = assay: Antimicrobial activity against amikacin-resistant Nocardia farcinica IFM 10580 assessed as cell growth at 1024 ug/ml at <12 hrs; type: functional, organism-based
Method in brief: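 Cells were cultured in the presence of 1,024 μg/ml amikacin and growth was followed over time.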

Nocardia farcinica [6] = assay: Antimicrobial activity against amikacin-susceptible Nocardia farcinica isolate IFM 10152-M3 assessed as cell growth at 1024 ug/ml at <12 hrs; type: functional, organism-based
Nocardia farcinica [7] = assay: Antimicrobial activity against amikacin-susceptible Nocardia farcinica IFM 10152-M3 expressing rrnA A1408G, rrnB A1408G and rrnC A1408G mutant genes after 3 days by broth microdilution method; type: functional; conditions: IFM 10152-M3, 72 h; method in brief: as §1
Nocardia farcinica [8] = assay: Antimicrobial activity against amikacin-susceptible Nocardia farcinica IFM 10152-M2 expressing rrnA A1408G and rrnC A1408G mutant genes after 3 days by broth microdilution method; type: functional; conditions: IFM 10152-M2, 72 h; method in brief: as §1
Nocardia farcinica [9] = assay: Antimicrobial activity against amikacin-susceptible Nocardia farcinica isolate IFM 10152-M2 assessed as cell growth at 1024 ug/ml after 24 hrs
Nocardia farcinica [10] = assay: Antimicrobial activity against amikacin-susceptible Nocardia farcinica IFM 10152-M2 expressing wild type rrnB gene and plasmid encoded rrnA A1408G and rrnC A1408G mutant genes after 3 days by broth microdilution method; type: functional; conditions: IFM 10152-M2, 72 h; method in brief: as §1
Nocardia farcinica [11] = assay: Antimicrobial activity against amikacin-susceptible Nocardia farcinica isolate IFM 10152-M2 assessed as cell growth at 1024 ug/ml after 24 hrs; type: functional, organism-based

Row | Molecule | MIC (Nocardia farcinica [1]; IFM 10580, 72 h) [µg/mL] | MIC (Nocardia farcinica [2]; IFM 10152, 72 h) [µg/mL] | MIC (Nocardia farcinica [3]; IFM 10152, 72 h) [µg/mL] | MIC (Nocardia farcinica [4]; IFM 10152, 120 h) [µg/mL] | further results
1 | CN[C@H]1C[C@@H](N)[C@H](O)[C@@H](O[C@@H]2O[C@H](CO)[C@H](O)[C@H]3O[C@@]4(O[C@H]23)O[C@H]([C@H](N)CO)[C@H](O)[C@H](O)[C@H]4O)[C@@H]1O | 32 (≈ 60.7 µM) | 32 (≈ 60.7 µM) | 32 (≈ 60.7 µM) | 32 (≈ 60.7 µM) | 
2 | NCC[C@H](O)C(=O)N[C@@H]1C[C@H](N)[C@@H](O[C@H]2O[C@H](CN)[C@@H](O)[C@H](O)[C@H]2O)[C@H](O)[C@H]1O[C@H]1O[C@H](CO)[C@@H](O)[C@H](N)[C@H]1O [AMIKACIN] | > 1020 | < 1 | 64 (≈ 109 µM) | > 1020 | Activity (Nocardia farcinica [5]): inactive; Activity (Nocardia farcinica [6]): inactive; MIC (Nocardia farcinica [7]): > 1020 µg/mL; MIC (Nocardia farcinica [8]): < 1 µg/mL; Activity (Nocardia farcinica [9]): inactive; MIC (Nocardia farcinica [10]): > 1020 µg/mL; Activity (Nocardia farcinica [11]): inactive
3 | CN[C@@H]1[C@@H](O[C@H]2O[C@H](CO)[C@@H](N)[C@H](O)[C@H]2O)OC2C[C@@H](N)[C@@H](O[C@H]3[C@H](O)[C@@H](O)[C@H](N)C[C@@H]3N)OC2[C@@H]1O (some centres undefined) [APRAMYCIN] | > 1020 | 32 (≈ 59.3 µM) | 64 (≈ 119 µM) | 256 (≈ 474 µM) | 
4 | NCC[C@H](O)C(=O)N[C@@H]1C[C@H](N)[C@@H](O[C@H]2O[C@H](CN)CC[C@H]2N)[C@H](O)[C@H]1O[C@H]1O[C@H](CO)[C@@H](O)[C@H](N)[C@H]1O [ARBEKACIN] | > 1020 | < 1 | 2 (≈ 3.62 µM) | > 1020 | 
5 | NC[C@@H]1O[C@H](O[C@H]2[C@@H](O)[C@H](O[C@@H]3[C@@H](O)[C@H](N)C[C@H](N)[C@H]3O[C@H]3O[C@H](CN)[C@@H](O)[C@H](O)[C@H]3N)O[C@@H]2CO)[C@H](N)[C@@H](O)[C@@H]1O [FRAMYCETIN] | > 1020 | 16 (≈ 26 µM) | > 1020 | > 1020 | 
6 | CN[C@@H]1[C@@H](O)[C@@H](O[C@@H]2[C@@H](O)[C@H](O[C@H]3O[C@H](CN)[C@@H](O)[C@H](O)[C@H]3O)[C@@H](N)C[C@H]2NC(=O)[C@@H](O)CN)OC[C@]1(C)O [ISEPAMICIN] | > 1020 | < 1 | 16 (≈ 28.1 µM) | 128 (≈ 225 µM) | 
7 | NC[C@H]1O[C@H](O[C@H]2[C@H](O)[C@@H](O[C@H]3O[C@H](CO)[C@@H](O)[C@H](N)[C@H]3O)[C@H](N)C[C@@H]2N)[C@H](O)[C@@H](O)[C@@H]1O [KANAMYCIN] | > 1020 | 256 (≈ 528 µM) | > 1020 | > 1020 | 
8 | CCN[C@@H]1C[C@H](N)[C@@H](O[C@H]2OC(CN)=CC[C@H]2N)[C@H](O)[C@H]1O[C@H]1OC[C@](C)(O)[C@H](NC)[C@H]1O [NETILMICIN] | > 1020 | < 1 | 4 (≈ 8.41 µM) | 32 (≈ 67.3 µM) | 
9 | NC[C@@H]1O[C@H](O[C@H]2[C@@H](O)[C@H](O[C@@H]3[C@@H](O)[C@H](N)C[C@H](N)[C@H]3O[C@H]3O[C@H](CO)[C@@H](O)[C@H](O)[C@H]3N)O[C@@H]2CO)[C@H](N)[C@@H](O)[C@@H]1O [PAROMOMYCIN] | > 1020 | 8 (≈ 13 µM) | > 1020 | > 1020 | 
10 | NC[C@H]1O[C@H](O[C@H]2[C@H](O[C@@H]3O[C@H](CO)[C@@H](O)[C@H]3O)[C@@H](O)[C@H](N)C[C@@H]2N)[C@H](N)[C@@H](O)[C@@H]1O [RIBOSTAMYCIN] | > 1020 | 256 (≈ 563 µM) | > 1020 | > 1020 | 
11 | CN[C@@H]1[C@H](O[C@H]2[C@H](O[C@H]3[C@H](O)[C@@H](O)[C@H](N=C(N)N)[C@@H](O)[C@@H]3N=C(N)N)O[C@@H](C)[C@]2(O)C=O)O[C@@H](CO)[C@H](O)[C@H]1O [STREPTOMYCIN] | 128 (≈ 220 µM) | 64 (≈ 110 µM) | 64 (≈ 110 µM) | 128 (≈ 220 µM) | 
12 | NC[C@H]1O[C@H](O[C@H]2[C@H](O)[C@@H](O[C@H]3O[C@H](CO)[C@@H](O)[C@H](N)[C@H]3O)[C@H](N)C[C@@H]2N)[C@H](N)C[C@@H]1O [TOBRAMYCIN] | > 1020 | 32 (≈ 68.4 µM) | 64 (≈ 137 µM) | > 1020 | 
13 | GENTAMICIN |  |  |  |  | MIC (Nocardia farcinica [1]): > 1020 µg/mL; MIC (Nocardia farcinica [2]): 64 µg/mL; MIC (Nocardia farcinica [3]): 256 µg/mL; MIC (Nocardia farcinica [4]): > 1020 µg/mL
